# Experimental data: article PMC3729352 (Pharmacological research : the official journal of the …, 2011)
# Columns and labels:
# [1] = Transepithelial transport across MDCKII parental monolayers; format: in vitro ADME, canine; details: dog, MDCK
# [2] = target: T1, mouse Abcg2 (Mus musculus, UniProt Q7TMS5); assay: Transepithelial transport across MDCKII monolayers over-expressing mouse Abcg2; format: in vitro ADME
# T1 sequence (Q7TMS5 1-657): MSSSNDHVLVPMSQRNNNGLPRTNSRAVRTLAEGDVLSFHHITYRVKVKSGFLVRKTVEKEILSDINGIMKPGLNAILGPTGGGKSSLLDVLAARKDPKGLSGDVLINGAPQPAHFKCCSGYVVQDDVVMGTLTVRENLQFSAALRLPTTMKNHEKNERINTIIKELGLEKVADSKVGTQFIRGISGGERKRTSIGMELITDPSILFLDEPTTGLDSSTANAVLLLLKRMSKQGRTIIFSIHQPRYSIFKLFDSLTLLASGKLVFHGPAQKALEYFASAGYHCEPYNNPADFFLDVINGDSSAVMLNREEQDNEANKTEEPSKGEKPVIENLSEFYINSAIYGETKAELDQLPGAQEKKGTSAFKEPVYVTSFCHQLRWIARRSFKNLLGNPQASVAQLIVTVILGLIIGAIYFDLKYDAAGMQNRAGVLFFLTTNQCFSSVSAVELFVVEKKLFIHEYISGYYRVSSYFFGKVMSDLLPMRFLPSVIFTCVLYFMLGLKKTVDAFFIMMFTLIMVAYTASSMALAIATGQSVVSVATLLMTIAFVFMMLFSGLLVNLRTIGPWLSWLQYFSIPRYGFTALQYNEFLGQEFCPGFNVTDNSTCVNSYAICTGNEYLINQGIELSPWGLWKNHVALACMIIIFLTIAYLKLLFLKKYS
# [3] = Plasma and tissue levels of URB937 in wild-type and Abcg2-/- mice; format: in vivo, mouse; details: 25 mg-kg^−1 s.c., mean ± SEM; for Level of URB937 in brain / Level of URB937 in kidney / Level of URB937 in liver / Level of URB937 in spinal cord: 1 h; for concentration at 1 h: mouse, plasma, sc, 25 mg-kg^−1, Level of URB937 in plasma
# How it was run: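 Dosing: test compound 25 mg-kg−1 s.c. in saline/PEG400/Tween-80 (18:1:1) to Abcg2−/− (n = 4) and wild-type littermates (n = 5); killed at 1 h. Plasma obtained by cardiac puncture and spun 2000 × g. Tissue homogenates and plasma extracted with methanol/chloroform (1:2) containing internal standard. Analysis by ESI-LC/MS on a C18 column with a methanol/water gradient (0.25% acetic acid, 5 mM ammonium acetate) at m/z 377; mean ± SEM.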
# [4] = target: T2, FAAH (Mus musculus, UniProt O08914); assay: Ex vivo FAAH activity in tissues of wild-type and Abcg2-/- mice after URB937; details: URB937 25 mg-kg^−1 s.c., 1 h
# T2 sequence (O08914 1-579): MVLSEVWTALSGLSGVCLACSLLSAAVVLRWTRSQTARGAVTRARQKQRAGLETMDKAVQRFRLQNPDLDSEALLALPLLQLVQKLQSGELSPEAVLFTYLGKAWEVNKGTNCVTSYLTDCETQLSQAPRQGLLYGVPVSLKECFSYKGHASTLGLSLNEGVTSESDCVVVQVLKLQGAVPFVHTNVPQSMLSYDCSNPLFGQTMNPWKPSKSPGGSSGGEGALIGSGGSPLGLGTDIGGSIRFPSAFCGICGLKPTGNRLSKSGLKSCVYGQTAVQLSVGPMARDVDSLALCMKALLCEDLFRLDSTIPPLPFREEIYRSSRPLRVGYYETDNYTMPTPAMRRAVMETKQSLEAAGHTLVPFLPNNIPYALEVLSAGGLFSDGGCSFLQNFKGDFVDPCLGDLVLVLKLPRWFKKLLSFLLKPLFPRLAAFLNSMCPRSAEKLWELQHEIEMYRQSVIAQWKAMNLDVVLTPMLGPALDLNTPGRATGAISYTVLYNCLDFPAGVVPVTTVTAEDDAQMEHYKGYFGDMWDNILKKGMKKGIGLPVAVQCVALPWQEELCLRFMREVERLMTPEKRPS
# How it was run: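 Male Abcg2−/− mice (n = 4) and wild-type FVB littermates (n = 5), 9–13 weeks, given test compound at 25 mg-kg−1 s.c. in saline/PEG400/Tween-80 (18:1:1). Killed 1 h later; tissues homogenized in 50 mM Tris-HCl pH 7.5 with 0.32 M sucrose. FAAH assay: 37°C, 30 min, 0.05% BSA, 50 µg protein (100 µg liver), 10 µM anandamide plus [3H]-anandamide. Read-out: aqueous-phase scintillation counting; mean ± SEM.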
# [5] = target: T3, human ABCG2 (Homo sapiens, UniProt Q9UNQ0)
# T3 sequence (Q9UNQ0 1-655): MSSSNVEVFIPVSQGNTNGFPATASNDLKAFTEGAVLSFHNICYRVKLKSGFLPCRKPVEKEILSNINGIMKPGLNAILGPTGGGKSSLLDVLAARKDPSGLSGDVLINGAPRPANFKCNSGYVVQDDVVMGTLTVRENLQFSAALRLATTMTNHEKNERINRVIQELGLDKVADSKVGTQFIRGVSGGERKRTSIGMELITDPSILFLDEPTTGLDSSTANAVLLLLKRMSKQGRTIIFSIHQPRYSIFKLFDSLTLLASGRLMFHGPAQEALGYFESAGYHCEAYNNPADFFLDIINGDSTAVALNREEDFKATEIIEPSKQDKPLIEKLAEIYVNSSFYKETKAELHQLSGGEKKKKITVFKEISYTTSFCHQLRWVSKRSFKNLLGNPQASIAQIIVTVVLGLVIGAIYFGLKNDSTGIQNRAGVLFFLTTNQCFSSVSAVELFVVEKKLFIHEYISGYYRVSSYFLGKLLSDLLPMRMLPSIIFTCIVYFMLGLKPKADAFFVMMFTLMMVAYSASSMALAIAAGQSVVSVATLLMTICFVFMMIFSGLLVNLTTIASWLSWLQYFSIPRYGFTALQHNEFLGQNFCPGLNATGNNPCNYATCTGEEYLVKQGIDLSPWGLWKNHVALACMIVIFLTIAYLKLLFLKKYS
# [6] = target: T2, FAAH; details: cited from earlier work
# [7] = target: T4, ABCG2 (Mus musculus, UniProt Q7TMS5); format: in vivo; details: Ko143 0, 1, 3 and 10 mg-kg^−1 i.p., 20 min prior to URB937 25 mg-kg^−1 s.c., ex vivo 1 h after URB937
# T4 sequence (Q7TMS5 1-657): T1 sequence (Q7TMS5 1-657)
structure (smiles),measurement,setting,value
"NC(=O)c1cccc(-c2cc(OC(=O)NC3CCCCC3)ccc2O)c1 [URB937, cyclohexylcarbamic acid 3'-carbamoyl-6-hydroxybiphenyl-3-yl ester]","efflux ratio at 4 h, 5 µM",[1],1.5
same,"efflux ratio at 4 h, 5 µM",[2]; mouse,13.6
same,increase of relative transport ratio by over-expression vs parental cells,[2]; mouse Abcg2 over-expression,~10 folds
same,Level of URB937 in brain,[3]; Abcg2^−/− mice,1.15 ± 0.04 pmol/mg
same,Level of URB937 in kidney,[3]; Abcg2^−/− mice,34.97 ± 0.35 pmol/mg
same,Level of URB937 in liver,[3]; Abcg2^−/− mice,7.75 ± 2.3 pmol/mg
same,Level of URB937 in spinal cord,[3]; Abcg2^−/− mice,0.80 ± 0.10 pmol/mg
same,concentration at 1 h,[3]; Abcg2^−/− mice,6.95 ± 0.9 µM
same,concentration at 1 h,[3]; wild-type mice,8.34 ± 1.7 µM
same,Level of URB937 in brain,[3]; wild-type mice,0.46 ± 0.12 pmol/mg
same,Level of URB937 in kidney,[3]; wild-type mice,33.88 ± 3.3 pmol/mg
same,Level of URB937 in liver,[3]; wild-type mice,7.51 ± 3.1 pmol/mg
same,Level of URB937 in spinal cord,[3]; wild-type mice,0.29 ± 0.04 pmol/mg
same,reduction in FAAH activity in brain and spinal cord,[4]; Abcg2^−/− mice compared to wild-type,80%
same,FAAH activity in liver and kidney tissue,[4]; wild-type and Abcg2^−/− mice,nearly abolished
same,inhibition of FAAH activity in CNS,[4]; wild-type mice,almost no inhibition
same,increase of relative transport ratio by over-expression vs parental cells,[5],~10 folds
same,potency at inhibiting FAAH activity in mouse liver relative to mouse brain,[6]; mouse liver vs mouse brain,400 times
same,"half-maximal effective dose (ID50), liver FAAH activity","[6]; systemic administration in mice, liver",0.1 mg/kg
same,"FAAH activity in forebrain, hypothalamus and spinal cord",[6]; systemic administration in mice,fails to alter
"COc1ccc2c3c([nH]c2c1)[C@H](CC(C)C)N1C(=O)[C@H](CCC(=O)OC(C)(C)C)NC(=O)[C@@H]1C3 [Ko143, reference compound]",inhibition of Abcg2-mediated transport of URB937,"[2]; Ko143 1 µM, URB937 5 µM, MDCKII-Abcg2",completely inhibited
same,brain FAAH activity,[7],dose-dependent decrease
